This note sets out measurements from ChEMBL document CHEMBL4665841, “Rapid Solid-Phase Construction of Serine Hydrolase Probes Results in Selective Activity-Based Probes for Acyl Protein Thioesterases-1/2” (J Med Chem, 2020).

Active and inactive are the calls of the source. The rule behind the calls is not given here.

Assay [1] addresses T1, Acyl-protein thioesterase 1/2 (Mus musculus) (UniProt P97823+Q9WTL7). The assay can be described thus: Inhibition of FP-Rh binding to APT-1/2 in mouse brain membrane fraction preincubated for 1 hr followed by FP-Rh addition and measured after 1 hr by SDS-PAGE analysis. The format is cell membranes. The note with it: time 2.0 hrs. A digest of the protocol: (§1)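 Apparent IC50 by competitive ABPP. Mouse brain cytosolic or membrane fraction (1 mg/mL) preincubated 1 h at RT with six inhibitor concentrations (1:3 serial dilution from top 30 μM or 370 nM; 100x DMSO stock), then FP-rhodamine 1 h. 12% SDS-PAGE, fluorescence at 532/568 nm. Band intensities normalized to uninhibited FP-Rh control (100%); IC50 fitted from dose-response curve.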

Assay [2] deals with T1, Acyl-protein thioesterase 1/2 (Mus musculus). As to the kind of experiment: (§2) Inhibition of FP-Rh binding to APT-1/2 in mouse brain cytosolic fraction preincubated for 1 hr followed by FP-Rh addition and measured after 1 hr by SDS-PAGE analysis. Conditions: time 2.0 hrs. The format is tissue-based. The essentials:
as §1

The target of assay [3] is Acyl-protein thioesterase 1/2 (Mus musculus, UniProt P97823+Q9WTL7). The description is as §2. In kind it is tissue-based. A digest of the protocol: as §1
In assay [4] the target is T2, Monoacylglycerol lipase ABHD6 (Mus musculus, UniProt Q8R2Y0).
T2 sequence (Q8R2Y0 whole entry): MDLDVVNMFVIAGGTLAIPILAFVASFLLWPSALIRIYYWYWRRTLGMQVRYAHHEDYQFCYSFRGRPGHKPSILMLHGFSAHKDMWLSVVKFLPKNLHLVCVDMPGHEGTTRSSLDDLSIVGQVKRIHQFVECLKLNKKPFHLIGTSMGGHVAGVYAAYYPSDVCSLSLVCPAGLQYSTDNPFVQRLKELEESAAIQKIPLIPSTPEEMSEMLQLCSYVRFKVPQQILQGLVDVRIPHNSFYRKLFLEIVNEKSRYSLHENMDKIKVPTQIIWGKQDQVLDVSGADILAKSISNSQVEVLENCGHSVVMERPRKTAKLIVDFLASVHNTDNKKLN
As to the kind of experiment: Inhibition of FP-Rh binding to ABHD6 in mouse brain cytosolic fraction preincubated for 1 hr followed by FP-Rh addition and measured after 1 hr by SDS-PAGE analysis. In kind it is tissue-based. A digest of the protocol: as §1

For assay [5], the target named is T1, Acyl-protein thioesterase 1/2 (Mus musculus). The assay can be described thus: Inhibition of APT-1/2 in mouse brain cytosolic fraction at 0.1 to 1 uM preincubated for 1 hr followed by TAMRA-alkyne addition and measured after 1 hr by SDS-PAGE analysis based click chemistry labelling method. In kind it is tissue-based. Conditions: dose microM 0.1-1, time 2.0 hrs. A digest of the protocol:
(§3)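 Mouse brain cytosolic or membrane fraction (1 mg/mL; membrane pellet from 100,000 g spin, in 20 mM HEPES, 2 mM DTT, pH 7.2) incubated 1 h with probe added from 100x DMSO stock. CuAAC click with TAMRA-alkyne, THPTA, sodium ascorbate and CuSO4 for 1 h at room temperature; boiled in sample buffer, 12% SDS-PAGE, in-gel fluorescence.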

For assay [6], the species on record is Mus musculus. As to the kind of experiment: Selectivity ratio of apparent IC50 for inhibition of FP-Rh binding to ABHD6 in mouse brain cytosolic fraction to apparent IC50 for inhibition of FP-Rh binding to APT-1/2 in mouse brain membrane fraction. In kind it is cell membranes. The essentials: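 Ratio of apparent IC50 values from competitive ABPP in mouse brain fractions (1 mg/mL). Each IC50 came from a 1 h inhibitor preincubation over six 1:3-diluted concentrations, then 1 h FP-rhodamine. 12% SDS-PAGE and in-gel fluorescence; band intensity normalized to uninhibited control, then fitted to a dose-response curve.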

Assay [7] addresses T1, Acyl-protein thioesterase 1/2 (Mus musculus). The assay can be described thus: Inhibition of APT-1/2 in mouse brain membrane fraction at 1 uM preincubated for 1 hr followed by TAMRA-Lys(biotin)-NH-propyne addition and measured after 1 hr click chemistry labelling based Western blot analysis. Conditions: time 2.0 hrs. The format is cell membranes. The essentials: (§4)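 Cytosolic or membrane mouse brain fraction (1 mg/mL) treated 1 h with 1 μM probe (100x DMSO stock) or DMSO. Click with TAMRA-Lys(biotin)-NHpropyne tag, THPTA, CuSO4, ascorbate, 1 h RT. Two cold-acetone precipitations, redissolved in PBS/2% SDS, diluted to 0.4% SDS, streptavidin pull-down 1 h at 25 °C. Gel fluorescence scanned, then blotted with anti-APT-1 or anti-APT-2 (0.5 μg/mL) overnight, HRP anti-rabbit, chemiluminescence.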

The target is the same in assay [8]. The assay can be described thus: Inhibition of APT-1/2 in mouse brain membrane fraction at 0.1 to 1 uM preincubated for 1 hr followed by TAMRA-alkyne addition and measured after 1 hr by SDS-PAGE analysis based click chemistry labelling method. The format is cell membranes. Conditions: dose microM 0.1-1, time 2.0 hrs. A digest of the protocol: as §3
Assay [9] has the same target. The assay can be described thus: Inhibition of APT-1/2 in mouse brain cytosolic fraction at 1 uM preincubated for 1 hr followed by TAMRA-Lys(biotin)-NH-propyne addition and measured after 1 hr click chemistry labelling based Western blot analysis. In kind it is tissue-based. Conditions: time 2.0 hrs. The essentials: as §4
(In western blotting, separated proteins are transferred to a membrane and probed.)

The target of assay [10] is Acyl-protein thioesterase 1/2 (Homo sapiens) (UniProt O75608+O95372). The assay can be described thus: Inhibition of FP-Rh binding to APT-1/2 in human A-431 cells at 1 uM preincubated for 2 hrs followed by compound washout and subsequent FP-Rh addition and measured after 1 hr by SDS-PAGE analysis.
Acyl-protein thioesterase 1/2 (Homo sapiens), sequence (O75608 whole entry, looked up): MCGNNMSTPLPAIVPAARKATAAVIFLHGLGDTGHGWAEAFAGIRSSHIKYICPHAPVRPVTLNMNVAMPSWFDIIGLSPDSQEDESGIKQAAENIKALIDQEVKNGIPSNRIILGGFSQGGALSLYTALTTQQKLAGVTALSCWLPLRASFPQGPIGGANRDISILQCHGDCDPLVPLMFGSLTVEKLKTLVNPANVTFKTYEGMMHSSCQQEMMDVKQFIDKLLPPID
Acyl-protein thioesterase 1/2 (Homo sapiens), sequence (O95372 whole entry, looked up): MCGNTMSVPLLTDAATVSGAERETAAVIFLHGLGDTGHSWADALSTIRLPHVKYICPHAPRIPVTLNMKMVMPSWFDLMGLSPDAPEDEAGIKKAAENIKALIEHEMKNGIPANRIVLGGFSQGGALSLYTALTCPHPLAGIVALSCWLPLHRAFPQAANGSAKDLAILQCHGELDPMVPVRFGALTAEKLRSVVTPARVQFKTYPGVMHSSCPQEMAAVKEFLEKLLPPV

T1 sequence (P97823 whole entry, looked up): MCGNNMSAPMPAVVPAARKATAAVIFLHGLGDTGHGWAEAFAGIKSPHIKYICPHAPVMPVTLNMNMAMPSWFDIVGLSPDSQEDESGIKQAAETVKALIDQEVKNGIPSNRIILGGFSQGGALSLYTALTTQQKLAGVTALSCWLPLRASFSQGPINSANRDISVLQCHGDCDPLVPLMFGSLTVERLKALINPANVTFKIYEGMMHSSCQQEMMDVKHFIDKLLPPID
T1 sequence (Q9WTL7 whole entry, looked up): as the sequence (O95372 whole entry, looked up) above, with A154N, S193T counted along it

In the case of `[N-]=[N+]=NCCCC[C@H](NC(=O)CCCCCNC(=O)CN(Cc1ccccc1)C(=O)C1CCN(C(=O)ON2C(=O)CCC2=O)CC1)C(N)=O`, the inhibition result in assay [1] and in assay [2] was “Active” each time.
Consider `[N-]=[N+]=NCCCC[C@H](NC(=O)CCCCCNC(=O)c1ccc(CN2CCN(C(=O)ON3C(=O)CCC3=O)CC2)cc1)C(N)=O`, for which the inhibition entry in assay [1] and in [2] was “Active” throughout.
For the compound `[N-]=[N+]=NCCCC[C@H](NC(=O)CCCCCNC(=O)CN(Cc1ccccc1)C(=O)C1CCN(C(=O)n2ccnn2)CC1)C(N)=O`, the inhibition entry in assay [1], in [5], in assay [7], in [8], in [9] and in assay [10] was “Active” each time. For the same compound, the “IC50(app)” value in assay [3] stood at 0.0118 µM. The IC50 in assay [4] was above 30 µM. Besides, the Ratio IC50 in assay [6] is above 2500.
Take `[N-]=[N+]=NCCCC[C@H](NC(=O)CCCCCNC(=O)c1ccc(CN2CCN(C(=O)n3ccnn3)CC2)cc1)C(N)=O`: the inhibition entry in [1], in [5], in [7], in assay [8], in [9] and in assay [10] was “Active” in each case. Moreover, the “IC50(app)” value in assay [3] came out at 0.0279 µM. The same compound returned an IC50 in assay [4] of 7.4 µM. Further, the Ratio IC50 in assay [6] worked out at 250.
As to `[N-]=[N+]=NCCCC[C@H](NC(=O)CCCCCNC(=O)[C@H](Cc1ccccc1)NC(=O)C1CCN(C(=O)n2ccnn2)CC1)C(N)=O`, the inhibition entry in assay [1] was “Active”. Besides, the “IC50(app)” value in [3] was determined as 0.46 µM. This compound also registered an IC50 in assay [4] above 30 µM. The Ratio IC50 in assay [6] was above 65.

Broadly, the IC50 is the concentration that inhibits the measured activity by half. Low readings indicate higher potency, high ones lower potency.
